This note sets out measurements from ChEMBL document CHEMBL3797186, “Single Residue Substitutions That Confer Voltage-Gated Sodium Ion Channel Subtype Selectivity in the NaV1.7 Inhibitory Peptide GpTx-1” (J Med Chem, 2016).

For test [1], the target named is Sodium channel protein type 5 subunit alpha (Homo sapiens, UniProt Q14524). The experiment in a line: Inhibition of human Nav1.5 expressed in HEK293 cells assessed as inward peak current by ion-works quattro patch clamp electrophysiology method. Type of test: cell-based. The gist of the method: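 Stable HEK293 line expressing human NaV1.5, recorded by population patch clamp on the IonWorks Quattro.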
For orientation: In patch-clamp work, channel activity is measured electrically.

Test [2] addresses Sodium channel protein type 9 subunit alpha (Homo sapiens, UniProt Q15858). The test is described as follows: Inhibition of human Nav1.7 expressed in HEK293 cells assessed as inward peak current by ion-works quattro patch clamp electrophysiology method. Type of test: cell-based.

pIC50: −log10 of the molar value. Positions of bridges follow the written chain, without caps; N, C: chain ends. Non-standard residues stand in square brackets, D forms with d. Residues, ends and D or L forms follow the SMILES beside them. 1Nal = N[C@@H](Cc1cccc2ccccc12)C(=O)O

Sequence of Sodium channel protein type 9 subunit alpha (Q15858 whole entry): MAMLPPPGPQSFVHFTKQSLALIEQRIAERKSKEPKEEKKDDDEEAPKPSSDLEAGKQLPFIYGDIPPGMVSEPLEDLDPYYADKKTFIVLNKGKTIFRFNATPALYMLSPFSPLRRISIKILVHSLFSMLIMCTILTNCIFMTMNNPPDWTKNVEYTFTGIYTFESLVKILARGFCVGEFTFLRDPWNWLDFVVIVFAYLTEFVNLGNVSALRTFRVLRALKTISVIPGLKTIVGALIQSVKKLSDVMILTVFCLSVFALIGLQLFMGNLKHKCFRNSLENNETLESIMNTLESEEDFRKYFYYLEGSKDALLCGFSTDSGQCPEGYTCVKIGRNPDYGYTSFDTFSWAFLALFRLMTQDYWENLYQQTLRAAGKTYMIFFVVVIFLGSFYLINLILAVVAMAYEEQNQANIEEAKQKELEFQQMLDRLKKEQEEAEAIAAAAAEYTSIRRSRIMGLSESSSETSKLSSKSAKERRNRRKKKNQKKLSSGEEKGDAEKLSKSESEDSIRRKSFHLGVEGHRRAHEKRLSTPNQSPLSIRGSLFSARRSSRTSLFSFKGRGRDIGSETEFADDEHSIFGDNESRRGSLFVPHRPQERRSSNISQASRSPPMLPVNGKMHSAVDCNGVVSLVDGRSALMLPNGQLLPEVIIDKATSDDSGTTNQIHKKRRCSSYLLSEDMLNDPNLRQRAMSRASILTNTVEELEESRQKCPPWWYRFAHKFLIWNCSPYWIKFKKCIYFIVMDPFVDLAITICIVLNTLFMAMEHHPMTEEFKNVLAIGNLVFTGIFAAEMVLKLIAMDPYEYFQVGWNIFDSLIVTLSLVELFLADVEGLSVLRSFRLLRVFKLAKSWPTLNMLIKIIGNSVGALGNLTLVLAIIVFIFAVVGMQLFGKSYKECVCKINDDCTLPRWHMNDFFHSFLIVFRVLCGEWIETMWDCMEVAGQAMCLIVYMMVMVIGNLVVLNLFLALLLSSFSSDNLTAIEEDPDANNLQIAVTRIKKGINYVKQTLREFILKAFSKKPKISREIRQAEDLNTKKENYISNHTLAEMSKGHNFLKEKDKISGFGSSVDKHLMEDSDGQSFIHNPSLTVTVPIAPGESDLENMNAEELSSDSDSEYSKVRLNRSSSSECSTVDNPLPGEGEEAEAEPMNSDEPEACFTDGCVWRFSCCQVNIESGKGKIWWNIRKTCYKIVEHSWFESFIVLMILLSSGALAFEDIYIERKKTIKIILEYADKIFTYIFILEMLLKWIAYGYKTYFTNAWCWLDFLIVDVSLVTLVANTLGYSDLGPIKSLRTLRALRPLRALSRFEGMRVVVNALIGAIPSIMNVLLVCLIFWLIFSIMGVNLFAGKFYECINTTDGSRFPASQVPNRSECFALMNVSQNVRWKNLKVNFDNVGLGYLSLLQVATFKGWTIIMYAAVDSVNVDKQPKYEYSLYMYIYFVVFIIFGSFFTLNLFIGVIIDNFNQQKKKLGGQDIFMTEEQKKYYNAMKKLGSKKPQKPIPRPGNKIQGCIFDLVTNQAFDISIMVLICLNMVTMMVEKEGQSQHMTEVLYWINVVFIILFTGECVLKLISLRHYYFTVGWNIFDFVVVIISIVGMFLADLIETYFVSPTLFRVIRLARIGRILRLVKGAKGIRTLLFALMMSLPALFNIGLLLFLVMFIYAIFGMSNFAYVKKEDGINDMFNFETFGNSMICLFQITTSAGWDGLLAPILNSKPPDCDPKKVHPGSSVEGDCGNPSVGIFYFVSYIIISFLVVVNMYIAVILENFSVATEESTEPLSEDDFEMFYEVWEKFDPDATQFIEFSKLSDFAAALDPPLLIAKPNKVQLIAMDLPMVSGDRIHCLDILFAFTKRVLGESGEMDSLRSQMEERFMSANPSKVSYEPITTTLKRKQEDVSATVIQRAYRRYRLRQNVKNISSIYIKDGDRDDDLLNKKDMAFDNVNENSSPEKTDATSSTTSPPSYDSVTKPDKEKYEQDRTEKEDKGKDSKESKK
Sequence of Sodium channel protein type 5 subunit alpha (Q14524 whole entry): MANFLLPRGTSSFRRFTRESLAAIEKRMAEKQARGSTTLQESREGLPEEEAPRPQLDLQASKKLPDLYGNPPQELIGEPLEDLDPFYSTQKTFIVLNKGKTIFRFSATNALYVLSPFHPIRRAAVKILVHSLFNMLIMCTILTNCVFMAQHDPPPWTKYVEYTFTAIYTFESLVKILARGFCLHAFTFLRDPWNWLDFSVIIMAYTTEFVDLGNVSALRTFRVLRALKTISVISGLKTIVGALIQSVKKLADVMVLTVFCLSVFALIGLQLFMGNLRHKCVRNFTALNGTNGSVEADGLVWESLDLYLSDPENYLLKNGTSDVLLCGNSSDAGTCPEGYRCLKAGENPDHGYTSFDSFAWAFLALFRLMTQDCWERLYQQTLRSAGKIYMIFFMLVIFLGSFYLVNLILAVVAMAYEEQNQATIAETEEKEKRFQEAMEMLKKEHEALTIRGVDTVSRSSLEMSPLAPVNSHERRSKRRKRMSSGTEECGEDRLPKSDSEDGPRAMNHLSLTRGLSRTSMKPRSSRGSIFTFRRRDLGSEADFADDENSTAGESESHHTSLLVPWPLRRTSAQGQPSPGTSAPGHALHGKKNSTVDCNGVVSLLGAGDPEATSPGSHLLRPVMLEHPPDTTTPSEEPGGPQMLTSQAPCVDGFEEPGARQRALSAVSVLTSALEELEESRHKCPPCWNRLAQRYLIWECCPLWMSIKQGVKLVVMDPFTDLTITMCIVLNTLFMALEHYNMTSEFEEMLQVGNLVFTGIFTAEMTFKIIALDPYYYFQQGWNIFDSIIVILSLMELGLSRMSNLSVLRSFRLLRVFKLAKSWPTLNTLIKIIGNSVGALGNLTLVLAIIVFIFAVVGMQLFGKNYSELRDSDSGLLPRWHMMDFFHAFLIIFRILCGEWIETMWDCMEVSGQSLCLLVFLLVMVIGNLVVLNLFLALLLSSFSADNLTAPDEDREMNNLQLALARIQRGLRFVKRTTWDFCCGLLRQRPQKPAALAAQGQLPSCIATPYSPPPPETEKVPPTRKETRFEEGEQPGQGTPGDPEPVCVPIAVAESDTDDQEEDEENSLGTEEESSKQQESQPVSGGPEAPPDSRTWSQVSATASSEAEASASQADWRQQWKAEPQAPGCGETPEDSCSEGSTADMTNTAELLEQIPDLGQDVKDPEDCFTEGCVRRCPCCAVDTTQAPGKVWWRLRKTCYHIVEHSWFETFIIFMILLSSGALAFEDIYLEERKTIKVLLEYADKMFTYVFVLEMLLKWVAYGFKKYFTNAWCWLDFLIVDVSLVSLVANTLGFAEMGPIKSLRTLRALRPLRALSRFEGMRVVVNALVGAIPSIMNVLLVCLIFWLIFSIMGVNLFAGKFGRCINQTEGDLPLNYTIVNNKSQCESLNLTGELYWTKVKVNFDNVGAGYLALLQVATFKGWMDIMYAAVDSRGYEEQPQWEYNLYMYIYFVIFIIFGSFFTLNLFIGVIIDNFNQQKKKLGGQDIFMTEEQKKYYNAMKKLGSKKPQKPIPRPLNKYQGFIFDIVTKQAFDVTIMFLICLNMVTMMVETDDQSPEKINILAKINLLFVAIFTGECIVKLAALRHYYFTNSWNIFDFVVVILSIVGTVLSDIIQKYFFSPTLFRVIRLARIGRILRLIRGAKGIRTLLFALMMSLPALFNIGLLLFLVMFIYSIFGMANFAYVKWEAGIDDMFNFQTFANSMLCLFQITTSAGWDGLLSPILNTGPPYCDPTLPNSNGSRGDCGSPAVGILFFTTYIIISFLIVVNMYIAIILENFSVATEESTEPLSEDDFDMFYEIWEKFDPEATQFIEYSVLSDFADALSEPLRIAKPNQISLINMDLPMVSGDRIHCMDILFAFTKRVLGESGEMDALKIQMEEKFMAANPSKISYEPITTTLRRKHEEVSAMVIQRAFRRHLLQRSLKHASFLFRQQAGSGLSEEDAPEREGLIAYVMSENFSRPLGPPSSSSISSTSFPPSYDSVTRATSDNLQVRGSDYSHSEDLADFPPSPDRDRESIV

Broadly, the pIC50 is the negative decadic logarithm of the IC50, by convention in mol/L. Turning to `CSCC[C@@H]1NC(=O)[C@H](Cc2ccccc2)NC(=O)CNC(=O)[C@H](CC(C)C)NC(=O)[C@@H](NC(=O)[C@@H](N)CC(=O)O)CSSC[C@@H]2NC(=O)[C@@H]3CSSC[C@@H](C(=O)N[C@@H](CCCCN)C(=O)N[C@@H](Cc4ccc(O)cc4)C(=O)N[C@H](C(=O)N[C@@H](Cc4ccccc4)C(N)=O)C(C)C)NC(=O)[C@H](Cc4c[nH]c5ccccc45)NC(=O)[C@H](CCCCN)NC(=O)[C@H](Cc4cnc[nH]4)NC(=O)[C@H]([C@@H](C)O)NC(=O)[C@H](CCCNC(=N)N)NC(=O)[C@H](CO)NC(=O)[C@H](CSSC[C@H](NC(=O)[C@H](CCCCN)NC(=O)[C@H](CCCNC(=N)N)NC1=O)C(=O)N[C@@H](CCCNC(=N)N)C(=O)N1CCC[C@H]1C(=O)N[C@@H](CC(=O)O)C(=O)N[C@@H](CC(N)=O)C(=O)N[C@@H](CC(=O)O)C(=O)N[C@@H](CCCCN)C(=O)N3)NC(=O)[C@H](C(C)C)NC(=O)[C@H](CC(C)C)NC(=O)[C@H](CC(N)=O)NC(=O)[C@@H]1CCCN1C(=O)[C@H](CCCNC(=N)N)NC2=O` (H-DCLGFMRKCRPDNDKCCRPNLVCSRTHKWCKYVF-NH2; disulfide 2-17, 9-23, 16-30), the pIC50 in test [1] is less than 5.30; in test [2], 6.77.

With `CC[C@H](C)[C@@H]1NC(=O)[C@@H]2CSSC[C@@H]3NC(=O)[C@H](C(C)C)NC(=O)[C@H](CC(C)C)NC(=O)[C@H](CC(N)=O)NC(=O)[C@@H]4CCCN4C(=O)[C@H](CCCNC(=N)N)NC(=O)[C@H](CSSC[C@H](NC(=O)[C@@H](N)CC(=O)O)C(=O)N[C@@H](CC(C)C)C(=O)NCC(=O)N[C@@H](Cc4ccccc4)C(=O)N[C@@H](CCSC)C(=O)N[C@@H](CCCNC(=N)N)C(=O)N[C@@H](CCCCN)C(=O)N2)NC(=O)[C@H](CSSC[C@@H](C(=O)N[C@@H](CCCCN)C(=O)N[C@@H](Cc2ccc(O)cc2)C(=O)N[C@H](C(=O)N[C@@H](Cc2ccccc2)C(N)=O)C(C)C)NC(=O)[C@H](Cc2c[nH]c4ccccc24)NC(=O)[C@H](CCCNC(=N)N)NC(=O)[C@H](Cc2cnc[nH]2)NC(=O)[C@H]([C@@H](C)O)NC(=O)[C@H](CCCNC(=N)N)NC(=O)[C@H](CO)NC3=O)NC(=O)[C@H](CCCCN)NC(=O)[C@H](CC(=O)O)NC(=O)[C@H](CC(N)=O)NC(=O)[C@H](CC(=O)O)NC(=O)[C@@H]2CCCN2C1=O`, the negative-log IC50 (pIC50) in test [1] is less than 5.30; in test [2], 7.05.

Regarding `CC[C@H](C)[C@@H]1NC(=O)[C@@H]2CSSC[C@@H]3NC(=O)[C@H](C(C)C)NC(=O)[C@H](CC(C)C)NC(=O)[C@H](CC(N)=O)NC(=O)[C@@H]4CCCN4C(=O)[C@H](CCCNC(=N)N)NC(=O)[C@H](CSSC[C@H](NC(=O)[C@@H](N)CC(=O)O)C(=O)N[C@@H](CC(C)C)C(=O)NCC(=O)N[C@@H](Cc4ccccc4)C(=O)N[C@@H](CCSC)C(=O)N[C@@H](CCC(=O)O)C(=O)N[C@@H](CCCCN)C(=O)N2)NC(=O)[C@H](CSSC[C@@H](C(=O)N[C@@H](CCCCN)C(=O)N[C@@H](Cc2ccc(O)cc2)C(=O)N[C@H](C(=O)N[C@@H](Cc2ccccc2)C(N)=O)C(C)C)NC(=O)[C@H](Cc2c[nH]c4ccccc24)NC(=O)[C@H](CCCCN)NC(=O)[C@H](Cc2cnc[nH]2)NC(=O)[C@H]([C@@H](C)O)NC(=O)[C@H](CCCNC(=N)N)NC(=O)[C@H](CO)NC3=O)NC(=O)[C@H](CCCCN)NC(=O)[C@H](CC(=O)O)NC(=O)[C@H](CC(N)=O)NC(=O)[C@H](CC(=O)O)NC(=O)[C@@H]2CCCN2C1=O` (H-DCLGFMEKCIPDNDKCCRPNLVCSRTHKWCKYVF-NH2; disulfide 2-17, 9-23, 16-30), the negative logarithm of the IC50 (pIC50) in test [1] is less than 5.30; in test [2], 6.07.

Regarding `CC[C@H](C)[C@@H]1NC(=O)[C@@H]2CSSC[C@@H]3NC(=O)[C@H](C(C)C)NC(=O)[C@H](CC(C)C)NC(=O)[C@H](CC(N)=O)NC(=O)[C@@H]4CCCN4C(=O)[C@H](CCCNC(=N)N)NC(=O)[C@H](CSSC[C@H](NC(=O)[C@@H](N)CC(=O)O)C(=O)N[C@@H](CC(C)C)C(=O)NCC(=O)N[C@@H](Cc4ccccc4)C(=O)N[C@@H](CCSC)C(=O)N[C@@H](CCCNC(=N)N)C(=O)N[C@@H](CCCCN)C(=O)N2)NC(=O)[C@H](CSSC[C@@H](C(=O)N[C@@H](CCCCN)C(=O)N[C@@H](CCCCN)C(=O)N[C@H](C(=O)N[C@@H](Cc2ccccc2)C(N)=O)C(C)C)NC(=O)[C@H](Cc2c[nH]c4ccccc24)NC(=O)[C@H](CCCCN)NC(=O)[C@H](Cc2cnc[nH]2)NC(=O)[C@H]([C@@H](C)O)NC(=O)[C@H](CCCNC(=N)N)NC(=O)[C@H](CO)NC3=O)NC(=O)[C@H](CCCCN)NC(=O)[C@H](CC(=O)O)NC(=O)[C@H](CC(N)=O)NC(=O)[C@H](CC(=O)O)NC(=O)[C@@H]2CCCN2C1=O` (H-DCLGFMRKCIPDNDKCCRPNLVCSRTHKWCKKVF-NH2; disulfide 2-17, 9-23, 16-30), the negative logarithm of the IC50 (pIC50) in test [1] was less than 5.30; in test [2], less than 5.31.

Turning to `CC[C@H](C)[C@@H]1NC(=O)[C@@H]2CSSC[C@@H]3NC(=O)[C@H](C(C)C)NC(=O)[C@H](CC(C)C)NC(=O)[C@H](CC(N)=O)NC(=O)[C@@H]4CCCN4C(=O)[C@H](CCCNC(=N)N)NC(=O)[C@H](CSSC[C@H](NC(=O)[C@@H](N)CC(=O)O)C(=O)N[C@@H](CC(C)C)C(=O)NCC(=O)N[C@@H](Cc4ccccc4)C(=O)N[C@@H](CCSC)C(=O)N[C@@H](CCCNC(=N)N)C(=O)N[C@@H](CCCCN)C(=O)N2)NC(=O)[C@H](CSSC[C@@H](C(=O)N[C@@H](CCCCN)C(=O)N[C@@H](Cc2ccc(O)cc2)C(=O)N[C@H](C(=O)N[C@@H](Cc2ccccc2)C(N)=O)C(C)C)NC(=O)[C@H](Cc2c[nH]c4ccccc24)NC(=O)[C@H](CCCCN)NC(=O)[C@H](Cc2c[nH]cn2)NC(=O)[C@H]([C@@H](C)O)NC(=O)[C@H](CCCNC(=N)N)NC(=O)[C@H](CO)NC3=O)NC(=O)[C@H](CCCCN)NC(=O)[C@H](CC(=O)O)NC(=O)[C@H](CC(N)=O)NC(=O)[C@H](Cc2cccc3ccccc23)NC(=O)[C@@H]2CCCN2C1=O` (H-DCLGFMRKCIP[1Nal]NDKCCRPNLVCSRTHKWCKYVF-NH2; disulfide 2-17, 9-23, 16-30), the pIC50 was less than 5.30 in test [1] and 7.00 in test [2].

Consider `CC[C@H](C)[C@@H]1NC(=O)[C@@H]2CSSC[C@@H]3NC(=O)[C@H](C(C)C)NC(=O)[C@H](CC(C)C)NC(=O)[C@H](CC(N)=O)NC(=O)[C@@H]4CCCN4C(=O)[C@H](CCCNC(=N)N)NC(=O)[C@H](CSSC[C@H](NC(=O)[C@@H](N)CC(=O)O)C(=O)N[C@@H](CC(C)C)C(=O)NCC(=O)N[C@@H](Cc4ccccc4)C(=O)N[C@@H](CCSC)C(=O)N[C@@H](CCCNC(=N)N)C(=O)N[C@@H](CCCCN)C(=O)N2)NC(=O)[C@H](CSSC[C@@H](C(=O)N[C@@H](CCCCN)C(=O)N[C@@H](Cc2ccc(O)cc2)C(=O)N[C@H](C(=O)N[C@@H](Cc2ccccc2)C(N)=O)C(C)C)NC(=O)[C@H](Cc2c[nH]c4ccccc24)NC(=O)[C@H](CCCCN)NC(=O)[C@H](CCC(=O)O)NC(=O)[C@H]([C@@H](C)O)NC(=O)[C@H](CCCNC(=N)N)NC(=O)[C@H](CO)NC3=O)NC(=O)[C@H](CCCCN)NC(=O)[C@H](CC(=O)O)NC(=O)[C@H](CC(N)=O)NC(=O)[C@H](CC(=O)O)NC(=O)[C@@H]2CCCN2C1=O` (H-DCLGFMRKCIPDNDKCCRPNLVCSRTEKWCKYVF-NH2; disulfide 2-17, 9-23, 16-30), for which the pIC50 in test [1] and in test [2] was less than 5.30 each time.
